Data taken from ChEMBL document CHEMBL1142709, “Discovery and evaluation of 2-anilino-5-aryloxazoles as a novel class of VEGFR2 kinase inhibitors” (J Med Chem, 2005).
One block for each compound: values may come before it.

Legend:
[1] = Inhibition of basic FGF-induced proliferation of human umbilical vein endothelial cells; assay type: functional, cell-based; conditions: Endothelial cell
[2] = Time at which peak plasma concentration is attained in mice following oral administration of an aqueous solution of the bis-mesylate salt of the compound; assay type: ADME, organism-based; conditions: mouse
How it was run: (§1)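 Male CD mice (n = 2) given the bis-mesylate salt as an aqueous solution at 100 mg/kg by oral gavage, dose volume 10 mL/kg. Plasma taken from blood kept on wet ice, stored at -20 °C, protein-precipitated with four volumes of acetonitrile and analysed by HPLC/MS.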

[3] = Peak plasma concentration in mice following oral administration of an aqueous solution of the bis-mesylate salt of the compound; assay type: ADME, organism-based; design: route oral; conditions: mouse; how it was run: as §1
HT-29 = assay: In vitro inhibition of human colon tumor HT-29 cell proliferation; assay type: functional, cell-based
[4] = Area under concentration time curve in mice following oral administration of an aqueous solution of the bis-mesylate salt of the compound; assay type: ADME; conditions: mouse, in vivo; how it was run: as §1
[5] = Distribution at steady state was determined in dogs dosed at […] and 1 mg/kg po in 0.5% HPMC w/0.1%Tween 80 (n=2); assay type: ADME, organism-based, Canis lupus familiaris; conditions: dog, in vivo, iv, read-out: Vdss
[6] = Half life in rats dosed at […] iv in 10% HP-alpha-cyclodextrin in 0.05 M acetic acid and 10 mg/kg po in 0.5% HPMCw/0.1% Tween 80 (n=3); assay type: ADME, organism-based; conditions: rat, in vivo
[7] = Half life in dogs dosed at 1 mg/kg iv in 40% […] and 1 mg/kg po in 0.5% HPMC w/0.1%Tween 80 (n=2); assay type: ADME, organism-based, Canis lupus familiaris; conditions: dog, in vivo
How it was run: (§2)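 Male beagle dogs (n = 2). IV 1 mg/kg in 40% SBE-β-cyclodextrin and oral gavage 1 mg/kg in 0.5% HPMC/0.1% Tween 80, dose volume 0.5 mL/kg. Plasma precipitated with four volumes of acetonitrile and analysed by HPLC/MS. Parameters are averages of two dogs.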

[8] = Bioavailability of compound was determined in rats dosed at […] iv in 10% HP-alpha-cyclodextrin in 0.05 M acetic acid and 10 mg/kg po in 0.5% HPMCw/0.1% Tween 80 (n=3); assay type: ADME, organism-based; conditions: rat, in vivo
[9] = Distribution at steady state was determined in rats dosed at […] iv in 10% HP-alpha-cyclodextrin in 0.05 M acetic acid and 10 mg/kg po in 0.5% HPMCw/0.1% Tween 80 (n=3); assay type: ADME, organism-based; conditions: rat, in vivo, read-out: Vdss
[10] = Bioavailability of compound was determined in dogs dosed at 1 mg/kg iv in 40% […] and 1 mg/kg po in 0.5% HPMC w/0.1%Tween 80 (n=2); assay type: ADME, organism-based, Canis lupus familiaris; conditions: dog, in vivo; how it was run: as §2

SMILES: CCS(=O)(=O)c1ccc(OC)c(Nc2ncc(-c3cccc(-c4ccccc4Cl)c3)o2)c1
IC50 [1]: 1.1 µM

Tmax [2]: 4 h | Cmax [3]: 35 µM | IC50 (HT-29): 4.5 µM | AUC [4]: 102 µg·h/mL
SMILES: CCS(=O)(=O)c1ccc(OC)c(Nc2ncc(-c3cccc(-c4ccccn4)c3)o2)c1
IC50 [1]: 5.8 µM

Vd [5]: 3.74 L/kg | half-life [6]: 1.6 h | half-life [7]: 3.5 h | bioavailability [8]: 11% | Vd [9]: 1.03 L/kg | bioavailability [10]: 7%
SMILES: CCS(=O)(=O)c1ccc(OC)c(Nc2ncc(-c3cccc(-c4ccccn4)c3)o2)c1.CS(=O)(=O)O

SMILES: Clc1ccc(Nc2nnc(Cc3ccncc3)c3ccccc23)cc1 [VATALANIB]
IC50 [1]: 25 µM

SMILES: c1ccc(Nc2ncc(-c3ccccc3)o2)cc1 [GW549390X]
IC50 [1]: 24 µM

SMILES: COc1cc2/c(=N/c3ccc(Br)cc3F)nc[nH]c2cc1OCC1CCN(C)CC1 [VANDETANIB]
IC50 [1]: 1.2 µM
